For four compounds, inhibition results are on record in ChEMBL document CHEMBL5696442, “Discovery of type II inhibitors of TGFβ-activated kinase 1 (TAK1) and mitogen-activated protein kinase kinase kinase kinase 2 (MAP4K2)” (J Med Chem, 2015).

One may read the inhibition as the drop in the measured response relative to a control, in per cent.

Assay [1] concerns the target Mitogen-activated protein kinase 10 (Homo sapiens, UniProt P53779). Nature of the assay: Inhibition of JNK3 Lys2 labeling site in human Huh-7 cell lysate at 1 uM by KiNativ Profiling analysis relative to control. Format: subcellular.
The target of assay [2] is T1, Ephrin type-B receptor 2 (Homo sapiens) (UniProt P29323).
T1 sequence (whole entry): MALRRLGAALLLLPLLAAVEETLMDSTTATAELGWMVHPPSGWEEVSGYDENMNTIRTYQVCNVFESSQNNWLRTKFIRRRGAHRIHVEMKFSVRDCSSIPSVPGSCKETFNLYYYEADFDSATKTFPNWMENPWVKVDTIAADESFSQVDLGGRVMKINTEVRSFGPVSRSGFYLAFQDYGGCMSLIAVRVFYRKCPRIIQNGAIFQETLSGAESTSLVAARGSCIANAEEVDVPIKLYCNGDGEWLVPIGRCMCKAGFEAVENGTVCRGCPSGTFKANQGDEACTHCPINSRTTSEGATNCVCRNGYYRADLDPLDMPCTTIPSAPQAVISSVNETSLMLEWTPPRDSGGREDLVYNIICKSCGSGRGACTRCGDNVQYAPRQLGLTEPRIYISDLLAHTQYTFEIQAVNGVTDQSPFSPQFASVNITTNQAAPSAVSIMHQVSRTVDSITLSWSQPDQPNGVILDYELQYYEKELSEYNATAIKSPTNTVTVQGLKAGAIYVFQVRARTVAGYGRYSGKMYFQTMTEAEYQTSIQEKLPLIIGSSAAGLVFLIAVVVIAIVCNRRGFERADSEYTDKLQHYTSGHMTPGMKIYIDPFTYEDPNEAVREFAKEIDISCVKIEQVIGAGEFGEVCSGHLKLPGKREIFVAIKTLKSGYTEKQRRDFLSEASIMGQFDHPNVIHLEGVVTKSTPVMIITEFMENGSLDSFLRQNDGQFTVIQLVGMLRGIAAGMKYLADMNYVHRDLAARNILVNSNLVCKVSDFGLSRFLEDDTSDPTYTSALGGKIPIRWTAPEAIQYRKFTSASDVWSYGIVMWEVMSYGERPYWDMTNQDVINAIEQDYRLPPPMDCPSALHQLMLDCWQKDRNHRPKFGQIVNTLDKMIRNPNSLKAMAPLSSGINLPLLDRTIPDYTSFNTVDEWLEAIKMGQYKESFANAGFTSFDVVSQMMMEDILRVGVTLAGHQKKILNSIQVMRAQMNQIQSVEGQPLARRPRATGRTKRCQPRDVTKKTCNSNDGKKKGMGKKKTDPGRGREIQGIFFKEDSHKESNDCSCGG
Description: Inhibition of EphB2 ACT labeling site in human A-375 cells at 0.05 uM by KiNativ Profiling analysis relative to control. Format: cell-based.

Assay [3] addresses T2, Mitogen-activated protein kinase kinase kinase 2 (Homo sapiens) (UniProt Q9Y2U5).
T2 sequence (whole entry): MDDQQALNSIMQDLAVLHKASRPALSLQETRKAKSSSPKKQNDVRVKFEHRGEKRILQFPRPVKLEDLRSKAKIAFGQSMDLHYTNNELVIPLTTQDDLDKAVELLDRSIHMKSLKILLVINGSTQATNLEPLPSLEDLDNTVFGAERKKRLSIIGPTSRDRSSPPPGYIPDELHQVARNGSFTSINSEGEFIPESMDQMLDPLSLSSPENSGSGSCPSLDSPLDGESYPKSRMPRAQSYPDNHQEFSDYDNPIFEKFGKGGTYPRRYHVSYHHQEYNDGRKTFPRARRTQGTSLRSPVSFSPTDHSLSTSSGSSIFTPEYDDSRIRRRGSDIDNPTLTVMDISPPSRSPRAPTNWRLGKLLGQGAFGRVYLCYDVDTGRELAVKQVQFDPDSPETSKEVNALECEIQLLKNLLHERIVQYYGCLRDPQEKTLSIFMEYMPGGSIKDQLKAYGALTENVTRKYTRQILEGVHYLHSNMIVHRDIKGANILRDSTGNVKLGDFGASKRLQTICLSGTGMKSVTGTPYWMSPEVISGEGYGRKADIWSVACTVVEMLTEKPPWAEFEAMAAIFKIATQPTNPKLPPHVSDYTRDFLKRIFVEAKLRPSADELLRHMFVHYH
Nature of the assay: Inhibition of MAP3K2 Lys1 labeling site harbouring VYLCYDVDTGRELAVKQVQFDPDSPETSKEVNALECEIQLLK in human A-375 cells at 0.05 uM by KiNativ Profiling analysis relative to control. It counts as cell-based.

Assay [4] deals with Ribosomal protein S6 kinase alpha-3 (Homo sapiens) (UniProt P51812). Description: Inhibition of RSK2 domain2 Protein Kinase Domain in human A-375 cells at 5 uM by KiNativ Profiling analysis relative to control. It counts as cell-based. The method in brief: (§1)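 Live A375 melanoma cells treated with compound at 5 or 0.5 μM, then lysed. Lysate kinases were labeled with a lysine-reactive ATP or ADP-biotin probe. Inhibition was read as protection of labeling sites from the probe.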

Assay [5] concerns the target 5'-AMP-activated protein kinase catalytic subunit alpha-2 (Homo sapiens) (UniProt P54646). Nature of the assay: Inhibition of AMPKa2 Lys1 labeling site in human A-375 cells at 5 uM by KiNativ Profiling analysis relative to control. It counts as cell-based. The method in brief: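 Live A375 melanoma cells were treated with compound at 5 or 0.5 μM, then lysed. The lysates were labeled with a lysine-reactive ATP or ADP-biotin probe. Kinase protection from probe labeling was measured by KiNativ.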

The target of assay [6] is TRAF2 and NCK-interacting protein kinase (Homo sapiens) (UniProt Q9UKE5). Nature of the assay: Inhibition of ZC2/TNIK Lys2 labeling site in human A-375 cells at 0.5 uM by KiNativ Profiling analysis relative to control. It counts as cell-based.
Assay [7] addresses Ribosomal protein S6 kinase alpha-3 (Homo sapiens) (UniProt P51812). Nature of the assay: Inhibition of RSK2 domain2 Lys2 labeling site in human A-375 cells at 5 uM by KiNativ Profiling analysis relative to control. It counts as cell-based. An outline of the steps: as §1
For assay [8], the target named is Interleukin-1 receptor-associated kinase 1 (Homo sapiens) (UniProt P51617). Description: Inhibition of IRAK1 Lys2 labeling site in human A-375 cells at 0.05 uM by KiNativ Profiling analysis relative to control. It counts as cell-based.
Chain of Interleukin-1 receptor-associated kinase 1 (Homo sapiens) (P51617 whole entry, looked up): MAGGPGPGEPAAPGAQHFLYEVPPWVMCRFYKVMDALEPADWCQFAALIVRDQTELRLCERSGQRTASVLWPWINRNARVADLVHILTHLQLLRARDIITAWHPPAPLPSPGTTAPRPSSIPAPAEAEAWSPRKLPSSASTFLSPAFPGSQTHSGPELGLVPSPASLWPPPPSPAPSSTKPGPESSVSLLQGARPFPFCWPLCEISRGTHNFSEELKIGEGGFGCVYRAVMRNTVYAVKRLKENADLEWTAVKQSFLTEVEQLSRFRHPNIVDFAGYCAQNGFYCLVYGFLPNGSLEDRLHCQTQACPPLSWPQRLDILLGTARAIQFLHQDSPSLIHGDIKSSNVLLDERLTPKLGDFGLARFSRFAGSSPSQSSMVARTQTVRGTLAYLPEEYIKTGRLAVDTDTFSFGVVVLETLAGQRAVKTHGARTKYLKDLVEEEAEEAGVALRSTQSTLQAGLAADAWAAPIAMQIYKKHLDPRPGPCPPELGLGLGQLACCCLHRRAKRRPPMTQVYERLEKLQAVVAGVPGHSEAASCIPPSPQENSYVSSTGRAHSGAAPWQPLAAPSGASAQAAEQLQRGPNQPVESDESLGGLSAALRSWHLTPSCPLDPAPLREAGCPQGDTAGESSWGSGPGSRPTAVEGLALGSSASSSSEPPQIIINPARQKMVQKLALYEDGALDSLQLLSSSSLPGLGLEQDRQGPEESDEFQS

Chain of Ribosomal protein S6 kinase alpha-3 (Homo sapiens) (P51812 whole entry, the tested form may be a part): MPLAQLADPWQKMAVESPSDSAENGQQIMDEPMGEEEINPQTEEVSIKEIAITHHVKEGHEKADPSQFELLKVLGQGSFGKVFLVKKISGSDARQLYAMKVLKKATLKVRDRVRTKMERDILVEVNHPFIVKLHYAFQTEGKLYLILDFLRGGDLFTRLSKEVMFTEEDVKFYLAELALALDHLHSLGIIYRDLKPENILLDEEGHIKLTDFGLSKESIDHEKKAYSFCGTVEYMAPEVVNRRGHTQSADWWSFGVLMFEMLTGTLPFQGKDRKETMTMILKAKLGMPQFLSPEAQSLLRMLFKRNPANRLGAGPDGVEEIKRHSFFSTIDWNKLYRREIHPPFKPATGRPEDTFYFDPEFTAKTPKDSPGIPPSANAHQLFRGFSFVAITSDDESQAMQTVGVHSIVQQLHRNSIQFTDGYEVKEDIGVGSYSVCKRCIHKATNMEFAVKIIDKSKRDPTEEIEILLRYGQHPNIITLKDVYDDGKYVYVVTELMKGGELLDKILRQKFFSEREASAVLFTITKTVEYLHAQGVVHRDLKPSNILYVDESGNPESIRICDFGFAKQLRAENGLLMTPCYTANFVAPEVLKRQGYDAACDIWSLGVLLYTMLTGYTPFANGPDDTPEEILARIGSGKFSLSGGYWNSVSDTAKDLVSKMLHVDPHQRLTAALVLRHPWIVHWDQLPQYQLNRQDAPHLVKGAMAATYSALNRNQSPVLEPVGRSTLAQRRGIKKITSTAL
Chain of TRAF2 and NCK-interacting protein kinase (Homo sapiens) (Q9UKE5 whole entry, looked up, the tested form may be a part): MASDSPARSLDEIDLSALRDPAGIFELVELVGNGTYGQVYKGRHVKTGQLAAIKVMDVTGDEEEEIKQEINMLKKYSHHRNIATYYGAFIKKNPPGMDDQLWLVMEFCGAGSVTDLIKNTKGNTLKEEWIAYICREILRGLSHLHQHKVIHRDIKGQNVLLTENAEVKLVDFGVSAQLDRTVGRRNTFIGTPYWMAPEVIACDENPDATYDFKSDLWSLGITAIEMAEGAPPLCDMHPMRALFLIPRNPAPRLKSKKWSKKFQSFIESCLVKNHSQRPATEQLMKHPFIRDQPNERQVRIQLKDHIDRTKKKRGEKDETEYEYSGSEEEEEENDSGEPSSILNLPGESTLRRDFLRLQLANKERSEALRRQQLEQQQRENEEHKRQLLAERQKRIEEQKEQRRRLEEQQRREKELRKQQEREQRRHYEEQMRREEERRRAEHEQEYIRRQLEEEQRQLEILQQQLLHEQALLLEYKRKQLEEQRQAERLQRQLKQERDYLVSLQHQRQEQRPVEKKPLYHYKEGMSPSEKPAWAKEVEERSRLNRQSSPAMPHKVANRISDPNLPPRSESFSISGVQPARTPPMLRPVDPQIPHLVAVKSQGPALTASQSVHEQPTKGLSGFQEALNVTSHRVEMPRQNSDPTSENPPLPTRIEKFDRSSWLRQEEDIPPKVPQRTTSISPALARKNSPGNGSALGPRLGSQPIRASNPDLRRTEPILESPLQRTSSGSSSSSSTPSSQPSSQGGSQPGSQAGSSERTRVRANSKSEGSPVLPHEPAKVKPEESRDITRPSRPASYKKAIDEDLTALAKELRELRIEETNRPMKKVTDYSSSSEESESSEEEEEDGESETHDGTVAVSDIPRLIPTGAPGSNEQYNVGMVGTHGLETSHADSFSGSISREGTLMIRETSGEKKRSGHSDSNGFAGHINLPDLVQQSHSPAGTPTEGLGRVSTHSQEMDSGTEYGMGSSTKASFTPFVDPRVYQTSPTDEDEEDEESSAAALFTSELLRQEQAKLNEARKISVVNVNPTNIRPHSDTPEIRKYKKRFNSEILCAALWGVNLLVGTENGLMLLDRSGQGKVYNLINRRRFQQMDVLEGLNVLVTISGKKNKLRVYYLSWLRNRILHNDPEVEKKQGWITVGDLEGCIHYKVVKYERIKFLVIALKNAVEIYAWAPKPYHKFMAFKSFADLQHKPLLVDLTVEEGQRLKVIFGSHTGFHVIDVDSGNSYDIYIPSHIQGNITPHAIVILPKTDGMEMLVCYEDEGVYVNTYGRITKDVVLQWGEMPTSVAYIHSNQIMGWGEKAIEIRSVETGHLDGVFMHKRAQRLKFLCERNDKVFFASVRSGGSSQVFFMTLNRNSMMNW
Chain of 5'-AMP-activated protein kinase catalytic subunit alpha-2 (Homo sapiens) (P54646 whole entry, looked up): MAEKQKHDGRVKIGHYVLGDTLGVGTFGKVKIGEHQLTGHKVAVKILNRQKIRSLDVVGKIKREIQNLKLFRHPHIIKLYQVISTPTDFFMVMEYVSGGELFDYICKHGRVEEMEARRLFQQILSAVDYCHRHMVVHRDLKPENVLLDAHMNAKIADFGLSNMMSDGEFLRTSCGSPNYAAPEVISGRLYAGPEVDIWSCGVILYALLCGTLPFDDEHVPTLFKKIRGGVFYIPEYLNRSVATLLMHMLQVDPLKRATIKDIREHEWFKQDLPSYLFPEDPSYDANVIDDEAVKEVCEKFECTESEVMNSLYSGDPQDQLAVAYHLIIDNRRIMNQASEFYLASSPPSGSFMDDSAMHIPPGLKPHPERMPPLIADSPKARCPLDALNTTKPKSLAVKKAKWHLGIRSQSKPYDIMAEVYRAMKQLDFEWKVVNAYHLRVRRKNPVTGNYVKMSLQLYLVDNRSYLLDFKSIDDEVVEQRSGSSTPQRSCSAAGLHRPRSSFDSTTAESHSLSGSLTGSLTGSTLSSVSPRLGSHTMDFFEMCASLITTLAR
Chain of Mitogen-activated protein kinase 10 (P53779 whole entry): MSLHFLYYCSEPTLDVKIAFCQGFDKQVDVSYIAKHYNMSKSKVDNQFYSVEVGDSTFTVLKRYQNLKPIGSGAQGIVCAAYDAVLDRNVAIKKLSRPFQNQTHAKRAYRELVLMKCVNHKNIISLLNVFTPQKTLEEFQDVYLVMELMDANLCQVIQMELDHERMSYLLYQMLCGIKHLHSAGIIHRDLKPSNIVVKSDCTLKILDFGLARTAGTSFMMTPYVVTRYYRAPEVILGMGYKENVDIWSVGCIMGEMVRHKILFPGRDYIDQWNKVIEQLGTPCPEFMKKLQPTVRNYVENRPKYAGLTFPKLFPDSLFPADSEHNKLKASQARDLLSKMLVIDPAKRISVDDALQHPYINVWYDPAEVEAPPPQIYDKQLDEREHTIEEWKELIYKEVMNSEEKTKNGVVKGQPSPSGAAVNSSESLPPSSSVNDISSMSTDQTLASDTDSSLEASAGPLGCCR

As to `CNc1cc(Oc2cc(C(=O)Nc3cc(N4CCN(C)CC4)cc(C(F)(F)F)c3)ccc2C)ncn1`, the inhibition in assay [1] was 7%.

Take `CCN1CCN(Cc2ccc(NC(=O)c3ccc(C)c(/C=C/c4cnc5[nH]ccc5c4OC)c3)cc2C(F)(F)F)CC1`: the inhibition came out at 36.9% in assay [2]; 1.5% in assay [3]; 33.3% in assay [4]; 37% in assay [5]; 48.1% in assay [6]; 23.7% in assay [7]. Moreover, in assay [8], the inhibition is -9.4%.

For `CNc1cc(Oc2cc(C(=O)Nc3cc(-n4cnc(C)c4)cc(C(F)(F)F)c3)ccc2C)ncn1`, the inhibition in assay [1] was determined as 18.4%.

Consider `CCN1CCN(Cc2ccc(NC(=O)c3ccc(C)c(Oc4ccnc5[nH]ccc45)c3)cc2C(F)(F)F)CC1`, for which the inhibition in assay [2] was 5%; in assay [3] it was -3.7%; in assay [4], 0.4%; in assay [5], 11.6%; in assay [6] it was 70.8%; in assay [7] it was 14.4%. Further, in assay [8], the inhibition came to 14.2%.
